The text below walks through data of ChEMBL document CHEMBL5033998, “Discovery of DDO-2213 as a Potent and Orally Bioavailable Inhibitor of the WDR5-Mixed Lineage Leukemia 1 Protein-Protein Interaction for the Treatment of MLL Fusion Leukemia” (J Med Chem, 2021).

In general, pIC50 refers to the negative decadic logarithm of the IC50, by convention in mol/L. By CL/F is commonly meant clearance divided by bioavailability, as obtained after extravascular dosing. Usually MRT stands for a mean duration of stay, worked out from the concentration-time curve. A word on the AUC(0-t): it is the area under the concentration-time curve up to a stated or last time point. The low end stands for low exposure, the high end for high exposure. What is called half-life is how long it takes for the measured level to halve. The term inhibition in vivo denotes the change of the read-out against control, counted positive when it falls. For orientation: Tmax means the time from dosing to the highest level.

For data set [1], the target named is Histone-lysine N-methyltransferase EZH2 (Homo sapiens, UniProt Q15910). Kind of data set: Inhibition of EZH2 (unknown origin) assessed as effect on H3K27 methylation incubated for 30 mins by Alphascreen assay. An outline of the steps:
(§1)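 AlphaScreen: enzyme, SAM and compound mixed in 10 mM PBS for 30 min at room temperature; acceptor beads and substrate antibody added, 30 min at room temperature, then streptavidin donor beads; read on AlphaScreen reader.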
For orientation: Alpha assays give light when donor and acceptor beads are brought close together.

A short description of data set [2]: Apparent clearance in Sprague-Dawley rat at 10 mg/kg, po measured upto 24 hrs by LC-MS/MS analysis. To be noted: in vivo. It counts as ADME, organism-based. The method in brief:
(§2)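 Male SD rats, 6–8 weeks, 220 ± 30 g; single oral dose 10 mg/kg (n = 3). Plasma sampled at 0, 0.25, 0.5, 1, 2, 4, 6, 8 and 24 h, stored at −80 °C, quantified by LC-MS/MS; parameters reported as mean ± SEM.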

The nature of data set [3]: Metabolic stability in human liver microsomes assessed as clearance at 1 uM in presence of NADPH by LC-MS/MS analysis. It counts as ADME, Microsome. The method in brief: (§3)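 Compound at 1 μM preincubated 5 min at 37 °C with human or rat liver microsomes (0.7 mg/mL) in 100 mM PBS pH 7.4; reaction started with 1 mM NADPH.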
On the technique in general: Liver microsomes are vesicles of endoplasmic reticulum, rich in cytochrome P450 enzymes.

The target in data set [4] is WD repeat-containing protein 5 (Homo sapiens) (UniProt P61964). Kind of data set: Binding affinity to WDR5 (unknown origin) assessed as change in entropy by isothermal titration calorimetry assay. On the technique in general: In ITC the heat of successive injections is recorded.
The next data set deals with HUVEC. Description: Antiproliferative activity against human HUVEC cells assessed as cell viability incubated for 72 hrs by CCK8 assay. It counts as cell-based. An outline of the steps: (§4)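 Cells seeded at 3000–6000 per well, exposed to inhibitor at several concentrations for 72 h; viability read with CCK8 kit. MV4-11 and K562 grown in modified IMDM + 10% FBS, pen/strep; MOLM-13 in RPMI-1640 + 10% FBS; HUVEC in modified DMEM + 10% FBS; 37 °C, 5% CO2. IC50 as mean ± SD of three independent experiments.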

Data set [5] deals with T1, Histone-lysine N-methyltransferase 2A (Homo sapiens, UniProt Q03164). Description: Inhibition of MLL1 (unknown origin) in human MV4-11 cells assessed as decrease in H3Kme3 level at 1 to 10 uM measured after 7 days by Western blot analysis. It counts as cell-based. An outline of the steps:
(§5)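 MV4-11 cells exposed to 1, 2.5, 5 and 10 μM; H3K4me1/me2/me3 assessed by Western blot with histone H3 as loading control. Blots blocked in 1% BSA 1 h, primary antibody overnight at 4 °C, DyLight 800 secondary 1 h at 37 °C, infrared imaging.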

Data set [6] deals with MV4-11. Description: Antiproliferative activity against human MV4-11 cells assessed as cell viability incubated for 72 hrs by CCK8 assay. It counts as functional, cell-based. To be noted: MV4-11, 72 h. An outline of the steps: as §4
Data set [7] can be described thus: MRT in Sprague-Dawley rat at 10 mg/kg, po measured upto 24 hrs by LC-MS/MS analysis. It counts as ADME, organism-based. To be noted: in vivo. The method in brief:
as §2

A further data set deals with MOLM-13. Description: Antiproliferative activity against human MOLM-13 cells assessed as cell viability incubated for 72 hrs by CCK8 assay. The settings on record: MOLM-13, 72 h. It is filed as functional, cell-based. The method in brief:
as §4

Data set [8] in a line: AUC (0 to t) in Sprague-Dawley rat at 2 mg/kg, iv measured upto 24 hrs by LC-MS/MS analysis. It counts as ADME, organism-based. Further details: route intravenous, dose 2 mg/kg, time <=24. To be noted: in vivo.
In data set [9] the target is T2, Histone-lysine N-methyltransferase EHMT2 (Homo sapiens, UniProt Q96KQ7).
T2 sequence (Q96KQ7 whole entry): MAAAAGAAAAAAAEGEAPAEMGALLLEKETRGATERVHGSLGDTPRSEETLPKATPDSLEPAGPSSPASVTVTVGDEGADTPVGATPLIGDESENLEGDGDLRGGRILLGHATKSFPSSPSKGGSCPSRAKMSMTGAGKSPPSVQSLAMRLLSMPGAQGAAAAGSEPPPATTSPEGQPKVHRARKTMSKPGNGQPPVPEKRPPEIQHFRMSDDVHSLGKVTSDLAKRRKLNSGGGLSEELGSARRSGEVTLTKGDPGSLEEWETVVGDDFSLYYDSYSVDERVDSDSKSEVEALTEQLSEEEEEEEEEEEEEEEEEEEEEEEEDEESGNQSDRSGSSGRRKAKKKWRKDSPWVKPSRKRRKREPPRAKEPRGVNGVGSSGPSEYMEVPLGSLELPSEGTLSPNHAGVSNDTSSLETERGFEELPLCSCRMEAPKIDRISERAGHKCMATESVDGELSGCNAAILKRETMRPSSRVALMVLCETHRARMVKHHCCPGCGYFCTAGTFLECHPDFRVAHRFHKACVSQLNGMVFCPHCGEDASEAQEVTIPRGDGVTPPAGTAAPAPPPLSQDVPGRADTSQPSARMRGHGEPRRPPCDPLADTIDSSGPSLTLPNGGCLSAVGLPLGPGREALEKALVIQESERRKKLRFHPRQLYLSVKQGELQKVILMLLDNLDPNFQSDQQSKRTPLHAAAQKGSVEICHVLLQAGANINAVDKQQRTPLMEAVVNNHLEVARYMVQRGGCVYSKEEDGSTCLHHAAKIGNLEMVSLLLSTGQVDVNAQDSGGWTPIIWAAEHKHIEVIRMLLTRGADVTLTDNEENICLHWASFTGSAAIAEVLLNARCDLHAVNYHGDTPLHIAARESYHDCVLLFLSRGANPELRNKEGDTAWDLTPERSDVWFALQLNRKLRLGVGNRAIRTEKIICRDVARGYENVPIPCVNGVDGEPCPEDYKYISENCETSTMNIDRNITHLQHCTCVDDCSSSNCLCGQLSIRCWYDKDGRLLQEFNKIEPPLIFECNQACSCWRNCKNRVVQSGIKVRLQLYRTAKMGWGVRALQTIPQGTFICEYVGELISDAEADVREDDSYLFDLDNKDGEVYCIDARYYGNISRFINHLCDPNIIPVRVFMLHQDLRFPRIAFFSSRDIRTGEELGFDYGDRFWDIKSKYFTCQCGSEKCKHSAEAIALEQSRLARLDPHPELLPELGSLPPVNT
Description: Inhibition of G9a (unknown origin) assessed as effect on H3K9 methylation incubated for 30 mins by Alphascreen assay. The method in brief: as §1

Data set [10] can be described thus: Half life in Sprague-Dawley rat at 2 mg/kg, iv measured upto 24 hrs by LC-MS/MS analysis. To be noted: in vivo. It is filed as ADME, organism-based.
The nature of data set [11]: Metabolic stability in human liver microsomes assessed as half life at 1 uM in presence of NADPH by LC-MS/MS analysis. It is filed as ADME, Microsome. An outline of the steps:
as §3

Data set [12] concerns MV4-11. Kind of data set: Antitumor activity against human MV4-11 cells xenografted in Balb/c nude mouse assessed as tumor weight inhibition at 120 mg/kg, po administered daily for 21 days relative to control. It is filed as functional. To be noted: MV4-11, po, 504 h. The method in brief:
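MV4-11 flank xenografts (~5 × 10^6 cells) in female BALB/c nude mice, 6 per group; daily oral dosing (40, 80, 120 mg/kg) or saline vehicle for 21 days, then tumors excised and weighed.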

Data set [13] has as its target T1, Histone-lysine N-methyltransferase 2A. Kind of data set: Inhibition of MLL1 (unknown origin) in human MV4-11 cells assessed as decrease in H3Kme1 level at 1 to 10 uM measured after 7 days by Western blot analysis. It is filed as cell-based. To be noted: dose 1-10 µM, time 7.0 day. An outline of the steps: as §5
Data set [14] can be described thus: Tmax in Sprague-Dawley rat at 10 mg/kg, po measured upto 24 hrs by LC-MS/MS analysis. It counts as ADME, organism-based. To be noted: in vivo. The method in brief:
as §2

SMILES strings stand for the structures. pIC50: −log10 of the molar value. Activity calls are given as the source filed them. The rule behind the calls is not given here. Some results are limits rather than exact numbers.

T1 sequence (Q03164 1-2718 limits assumed): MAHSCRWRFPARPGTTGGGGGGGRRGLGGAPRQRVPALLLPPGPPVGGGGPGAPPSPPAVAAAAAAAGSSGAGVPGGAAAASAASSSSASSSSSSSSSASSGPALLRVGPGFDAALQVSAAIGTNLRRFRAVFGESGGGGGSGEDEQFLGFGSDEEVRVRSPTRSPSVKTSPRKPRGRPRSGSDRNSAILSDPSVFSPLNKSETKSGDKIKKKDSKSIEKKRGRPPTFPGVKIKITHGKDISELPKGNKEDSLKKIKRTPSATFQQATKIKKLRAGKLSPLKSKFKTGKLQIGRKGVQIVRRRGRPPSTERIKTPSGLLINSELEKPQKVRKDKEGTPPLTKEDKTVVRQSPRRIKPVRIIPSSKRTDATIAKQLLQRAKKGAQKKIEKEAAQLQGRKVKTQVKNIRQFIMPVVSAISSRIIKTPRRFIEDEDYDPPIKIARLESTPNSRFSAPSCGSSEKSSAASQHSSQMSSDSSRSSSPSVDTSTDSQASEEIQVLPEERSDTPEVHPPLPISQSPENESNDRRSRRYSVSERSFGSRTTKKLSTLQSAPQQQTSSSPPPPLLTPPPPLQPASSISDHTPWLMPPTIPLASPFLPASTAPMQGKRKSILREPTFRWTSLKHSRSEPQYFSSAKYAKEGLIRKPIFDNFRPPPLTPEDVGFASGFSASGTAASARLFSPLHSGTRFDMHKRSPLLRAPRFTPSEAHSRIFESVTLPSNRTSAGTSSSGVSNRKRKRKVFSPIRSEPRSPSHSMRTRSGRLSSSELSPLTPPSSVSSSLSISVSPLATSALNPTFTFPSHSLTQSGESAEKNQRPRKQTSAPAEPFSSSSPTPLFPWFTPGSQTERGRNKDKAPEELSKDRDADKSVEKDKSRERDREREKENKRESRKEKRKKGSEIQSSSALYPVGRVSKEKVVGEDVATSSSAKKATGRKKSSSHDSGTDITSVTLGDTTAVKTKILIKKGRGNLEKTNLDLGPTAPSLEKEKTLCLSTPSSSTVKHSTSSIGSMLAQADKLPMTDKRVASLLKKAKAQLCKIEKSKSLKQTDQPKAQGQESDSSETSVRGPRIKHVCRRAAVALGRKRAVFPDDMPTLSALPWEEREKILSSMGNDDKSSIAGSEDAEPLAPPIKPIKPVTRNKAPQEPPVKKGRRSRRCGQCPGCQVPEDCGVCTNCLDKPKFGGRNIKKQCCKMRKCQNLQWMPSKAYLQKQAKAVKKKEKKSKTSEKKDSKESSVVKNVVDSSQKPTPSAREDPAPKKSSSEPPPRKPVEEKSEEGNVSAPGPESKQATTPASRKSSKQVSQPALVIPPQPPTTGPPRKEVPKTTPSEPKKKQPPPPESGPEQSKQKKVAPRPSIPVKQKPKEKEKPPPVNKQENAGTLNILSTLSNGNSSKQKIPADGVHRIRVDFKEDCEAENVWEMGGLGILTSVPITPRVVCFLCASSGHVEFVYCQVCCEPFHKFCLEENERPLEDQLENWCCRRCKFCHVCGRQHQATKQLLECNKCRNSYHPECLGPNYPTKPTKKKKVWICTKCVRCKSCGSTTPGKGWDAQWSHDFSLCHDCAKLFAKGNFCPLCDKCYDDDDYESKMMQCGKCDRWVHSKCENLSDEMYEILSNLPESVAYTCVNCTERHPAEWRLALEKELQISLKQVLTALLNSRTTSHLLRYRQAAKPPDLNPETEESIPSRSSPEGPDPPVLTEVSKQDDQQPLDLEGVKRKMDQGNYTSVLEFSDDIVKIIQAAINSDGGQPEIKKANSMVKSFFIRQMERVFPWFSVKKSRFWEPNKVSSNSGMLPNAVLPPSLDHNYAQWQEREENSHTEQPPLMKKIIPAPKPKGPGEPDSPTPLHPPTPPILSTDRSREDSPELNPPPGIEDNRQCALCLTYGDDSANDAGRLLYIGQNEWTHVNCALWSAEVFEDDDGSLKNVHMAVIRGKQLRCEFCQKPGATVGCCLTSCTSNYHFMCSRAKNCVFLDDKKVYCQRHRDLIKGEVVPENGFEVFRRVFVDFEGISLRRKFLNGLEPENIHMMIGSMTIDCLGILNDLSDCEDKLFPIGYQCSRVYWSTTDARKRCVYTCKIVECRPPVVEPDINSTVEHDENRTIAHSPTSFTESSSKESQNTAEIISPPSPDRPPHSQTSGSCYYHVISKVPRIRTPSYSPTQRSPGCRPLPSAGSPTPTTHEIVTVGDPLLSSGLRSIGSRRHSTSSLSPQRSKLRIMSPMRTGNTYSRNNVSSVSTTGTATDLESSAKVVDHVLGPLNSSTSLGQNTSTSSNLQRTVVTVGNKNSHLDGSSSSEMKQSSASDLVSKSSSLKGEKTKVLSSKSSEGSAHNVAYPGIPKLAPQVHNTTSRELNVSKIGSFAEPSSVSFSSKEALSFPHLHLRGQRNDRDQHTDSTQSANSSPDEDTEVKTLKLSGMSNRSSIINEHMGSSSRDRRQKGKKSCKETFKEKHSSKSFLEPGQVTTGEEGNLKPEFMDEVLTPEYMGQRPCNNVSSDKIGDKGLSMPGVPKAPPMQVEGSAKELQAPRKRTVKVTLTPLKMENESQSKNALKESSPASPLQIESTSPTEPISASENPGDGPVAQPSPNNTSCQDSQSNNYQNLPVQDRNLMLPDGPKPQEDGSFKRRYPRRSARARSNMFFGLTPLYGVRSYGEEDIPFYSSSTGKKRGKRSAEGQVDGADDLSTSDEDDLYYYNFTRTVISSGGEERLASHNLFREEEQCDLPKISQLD
T1 sequence (Q03164 2719-3969 limits assumed): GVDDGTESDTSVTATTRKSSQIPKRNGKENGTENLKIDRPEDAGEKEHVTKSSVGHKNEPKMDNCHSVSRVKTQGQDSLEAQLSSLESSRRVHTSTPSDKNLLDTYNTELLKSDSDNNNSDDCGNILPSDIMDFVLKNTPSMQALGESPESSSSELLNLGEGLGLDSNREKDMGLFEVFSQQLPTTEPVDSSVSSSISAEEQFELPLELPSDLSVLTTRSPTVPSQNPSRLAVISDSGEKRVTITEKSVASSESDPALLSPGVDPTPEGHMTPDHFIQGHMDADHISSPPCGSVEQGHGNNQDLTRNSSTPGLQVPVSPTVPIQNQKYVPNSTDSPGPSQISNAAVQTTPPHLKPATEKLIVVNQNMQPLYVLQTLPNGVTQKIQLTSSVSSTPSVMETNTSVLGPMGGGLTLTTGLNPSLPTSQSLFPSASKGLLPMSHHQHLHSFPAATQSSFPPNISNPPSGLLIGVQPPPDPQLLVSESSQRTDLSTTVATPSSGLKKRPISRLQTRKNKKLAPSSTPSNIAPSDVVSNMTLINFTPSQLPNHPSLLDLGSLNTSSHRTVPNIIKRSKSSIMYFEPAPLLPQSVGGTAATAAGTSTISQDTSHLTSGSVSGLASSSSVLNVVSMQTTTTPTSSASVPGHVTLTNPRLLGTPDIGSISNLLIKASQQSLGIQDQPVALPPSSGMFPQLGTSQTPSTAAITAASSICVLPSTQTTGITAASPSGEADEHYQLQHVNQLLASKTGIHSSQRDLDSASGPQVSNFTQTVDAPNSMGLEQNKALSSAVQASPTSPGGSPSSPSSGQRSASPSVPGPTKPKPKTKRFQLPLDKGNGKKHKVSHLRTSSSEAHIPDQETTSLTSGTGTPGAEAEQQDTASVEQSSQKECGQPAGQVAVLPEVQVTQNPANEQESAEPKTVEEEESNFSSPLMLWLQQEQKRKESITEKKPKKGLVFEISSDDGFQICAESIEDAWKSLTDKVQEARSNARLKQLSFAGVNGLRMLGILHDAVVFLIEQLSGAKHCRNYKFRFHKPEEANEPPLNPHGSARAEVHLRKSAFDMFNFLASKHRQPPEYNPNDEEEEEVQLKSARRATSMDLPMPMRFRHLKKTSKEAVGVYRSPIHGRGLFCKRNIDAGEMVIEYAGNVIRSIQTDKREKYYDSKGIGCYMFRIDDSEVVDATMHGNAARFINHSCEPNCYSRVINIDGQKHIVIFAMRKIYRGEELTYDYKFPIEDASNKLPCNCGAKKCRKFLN
Sequence of Histone-lysine N-methyltransferase EZH2 (Q15910 whole entry): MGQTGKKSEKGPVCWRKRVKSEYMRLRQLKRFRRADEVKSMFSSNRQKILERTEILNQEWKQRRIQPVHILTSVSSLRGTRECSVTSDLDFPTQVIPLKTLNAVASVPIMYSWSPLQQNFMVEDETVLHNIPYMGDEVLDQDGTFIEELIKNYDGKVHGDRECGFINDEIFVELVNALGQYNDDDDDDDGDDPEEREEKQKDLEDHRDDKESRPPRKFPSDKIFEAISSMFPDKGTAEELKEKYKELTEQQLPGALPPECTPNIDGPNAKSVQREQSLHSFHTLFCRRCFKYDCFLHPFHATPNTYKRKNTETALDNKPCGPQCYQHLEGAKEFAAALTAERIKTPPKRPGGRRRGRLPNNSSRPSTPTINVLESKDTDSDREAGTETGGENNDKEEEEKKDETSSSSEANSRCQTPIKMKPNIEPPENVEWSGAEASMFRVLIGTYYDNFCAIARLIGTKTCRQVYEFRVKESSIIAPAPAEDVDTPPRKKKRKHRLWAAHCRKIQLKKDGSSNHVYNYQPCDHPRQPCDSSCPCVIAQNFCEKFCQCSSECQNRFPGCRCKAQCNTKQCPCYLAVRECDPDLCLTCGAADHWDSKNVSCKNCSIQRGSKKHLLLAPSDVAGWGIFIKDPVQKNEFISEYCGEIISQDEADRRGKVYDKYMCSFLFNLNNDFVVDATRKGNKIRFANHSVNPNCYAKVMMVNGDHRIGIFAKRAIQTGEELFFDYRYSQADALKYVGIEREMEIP

For the molecule `CN1CCN(c2cc(F)c(-c3ccc(C(=O)N(C)C)cc3)cc2Nc2ncnc(Cl)c2N)CC1`, the pIC50 was less than 4.00 in data set [1]; less than 4.00 in the data set with HUVEC; 4.90 with MV4-11 [6]; 4.88 in the data set on MOLM-13; less than 4.00 in [9]. Also, in [2], the CL/F was found to be 97.2 mL/min/kg. Further, the CLH in data set [3] was determined as 14.1 µL/min/mg. The -TdeltaS in data set [4] was found to be 2.51 kcal/mol. The inhibition entry in [5] is “Active”. The MRT in data set [7] is 5.42 h. The molecule further came in with an AUC(0-t) at 24 h in [8] of 411 ng·h/mL. The molecule further gave a half-life in [10] of 1.7 h. For the same molecule, in [11], the half-life at 1 µM worked out at 1.17 h. Also, the inhibition in vivo at 120 mg/kg in the data set with MV4-11 [12] came out at 56.8%. Further, in data set [13], the inhibition result is “Dose-Dependent Effect”. For the same molecule, the Tmax in data set [14] was found to be 2 h.
